Many of the other results were omitted from the sample, so hits are more common in it than they were.
Insulin prom act: TRM-6 insulin promoter activation; activation, % at 2 µM; AID 1296; hit rate 0.81% among 130,000; TRM-6 cells (human fetal islet line), insulin promoter eGFP reporter, imaging; plate-scaled: unstimulated 0, stimulated control 100;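 active means activation at 2 µM above a set limit, confirmed on inspection of the cell images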;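 further: share of cells whose green reporter signal exceeds an intensity cutoff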
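System – TRM-6 insulin promoter–eGFP reporter cells · Probe or stimulus – 0.75 µM tamoxifen as reporter inducer · Dosing – single-point 2 µM compound dose · Incubation – tamoxifen pre-incubation 15 h overnight, then compound exposure 48 h at 37 °C · Measured by – fixed-cell fluorescence microscopy, eGFP plus Hoechst · Evaluation – percent GFP-positive cells normalized to per-plate controls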
The depositor's hits bear a star.

SMILES | Insulin prom act
COc1ccc(N(C(C)C(=O)N/N=C(\C)C(C)(C)C)S(C)(=O)=O)cc1 (configuration not stated) | 0.0
O=C(CSCc1ccccc1)N/N=C/c1cc2c(cc1Br)OCO2 | 0.0
Cc1ccc(-n2c(CNc3ccc(F)cc3)nnc2SCC(=O)N2CCCC2)cc1 | 161.5*
Cc1ccc(NC(=O)COC(=O)CCC(=O)c2cccs2)cc1 | 7.7
Cc1ccc(-c2ccc(CCC(=O)O)n2-c2ccc(O)cc2)cc1 | -8.6
CC(=O)Nc1ccc(NC(=O)Cn2cnc3c(nnn3Cc3ccc(F)cc3)c2=O)cc1 | 0.0
CCn1c(COc2ccc(C)cc2)nnc1SCC(=O)NNC(=O)c1ccc(OC)cc1 | 3.4
COc1cccc(N/C=C/C(=O)c2ccc(Br)cc2)c1 | 4.2
O=S(=O)(c1cccc(S(=O)(=O)N2CCC(N3CCCCC3)CC2)c1)N1CCOCC1 | 630.8*
O=C(O)CC12CC3CC(C1)CC(n1ncc(NCc4ccc5c(c4)OCO5)c(Cl)c1=O)(C3)C2 | 7.1
CCCCN1CCc2c1nc1ccc(Br)cc1c2N | -86.7
Cc1ccc(NC(=O)N/C=C/c2ccco2)cc1 | -6.7
CSCC[C@H](NC(=O)CCn1nnc2ccccc2c1=O)C(=O)O | 150.0*
CCOC(=O)c1cc2ccc(OC)cc2oc1=O | 5.3
CC1(C)N=C(N)NC(Nc2ccccc2)=N1 | 0.0
FC(F)(F)c1cc(-c2ccccc2)nc(N2CCOCC2)n1 | -2.9
COc1ccccc1C1CC(c2ccc(C)cc2)Nc2ncnn21 (configuration not stated) | 7.1
CC1CC(C)CN(CCCNC(=O)CCNC(=O)Cn2ccc3ccccc3c2=O)C1 (configuration not stated) | -5.7
Cc1ccc(-c2nnn(CC(=O)N(CC(=O)NC3CCCCC3)c3cnc4ccccc4c3)n2)o1 | -5.3
CN1CCN(C(=O)C(C(=O)c2ccc(F)cc2)n2ccccc2=O)CC1 (configuration not stated) | -5.7
COc1ccc(CCn2nnnc2C(C(C)C)N2CCN(c3ncccn3)CC2)cc1OC (configuration not stated) | 170.0*
Cc1cccc2nc(-c3ccccc3)nc(N3CCC(O)(c4ccc(Cl)cc4)CC3)c12 | 454.5*
Cc1ccccc1NC(=S)N(CCc1c(C)[nH]c2ccc(F)cc12)Cc1cccnc1 | 0.0
Cc1ccc(NS(=O)(=O)c2cccc(C(=O)Nc3cc(C)on3)c2)cc1 | 368.8*
Cc1nc(SCC(=O)NC(=O)NC(C)C)nc(C)c1C | 5.9
SMILES | Insulin prom act
CSCCC(NC(=O)c1ccc(Cl)cc1)C(=O)NC(C)(C)C (configuration not stated) | 4.3
FC(F)(F)c1cccc(N2CCN(CC3CC4C=CC3C4)CC2)c1 (configuration not stated) | -7.7
Cc1ccc(NC(=O)C(Cc2ccccc2)N2C(=O)C3C4CCC(C4)C3C2=O)cc1Cl (configuration not stated) | -8.3
CCNc1ccc(Br)cc(C(=O)/C=C/c2ccccc2Cl)c1=O | 800.0*
Cc1ccc(CNC(=O)CSc2nc3ccsc3c(=O)n2NC(=O)c2ccccc2)cc1 | 5.4
CC(c1ccccc1)N1CC(C(=O)N2CCN(c3ccc(F)cc3)CC2)CC1=O (configuration not stated) | 0.0
C=CCSc1nc2ccccc2c2nc(-c3ccccc3)nn12 | 5.1
Cc1cc(C(=O)COC(=O)CCc2nc3ccccc3s2)c(C)n1C | 77.8*
CN1C(=O)CC(C(=O)O)SC1=Nc1ccc(F)cc1 (configuration not stated) | 425.0*
COc1cccc(OC)c1C(=O)N1CCN(Cc2ccccc2C)CC1 | -7.1
Cc1onc(-c2ccccc2)c1C(=O)N1CCN(C)CC1 | 100.0*
CN(C)S(=O)(=O)c1ccc(N2CCCC2)c(C(=O)NCC2CCCCC2)c1 | -70.6
COc1ccc(/C=C2\C(=O)NCC(=O)N2Cc2ccccc2)cc1 | -9.4
O=C(NCCCn1ccnc1)c1cccc(S(=O)(=O)Nc2ccccc2F)c1 | -9.1
Cc1ccc(-c2nc(N/N=C/c3cccc([N+](=O)[O-])c3)c3ccccc3n2)cc1 | 1.8
O=C(N1CCOCC1)N1CCN(C(=O)N(c2ccccc2)c2ccccc2)CC1 | -5.4
CC(C)(C)NC(=O)C1CCN(C(=O)c2ccc(Br)cc2)CC1 | 244.2
O/N=C/c1cccnc1Sc1ccccc1 | 0.0
Nc1c(C(=O)Nc2ccc(S(=O)(=O)N3CCCC3)cc2)sc2nc3ccc(OC(F)(F)F)cc3cc12 | 231.0*
Cc1cc(NC(=O)c2ccc(S(=O)(=O)N(C)CC3CCCO3)cc2)no1 (configuration not stated) | 414.3*
Cc1cc(C)n2nc(C(=O)Nc3ccc4c(c3)CCC4)nc2n1 | -4.8
O=C(NCCCn1ccnc1)C(=O)NCc1ccccc1 | -3.4
Cc1ccc(S(=O)(=O)Nc2c(C)n(C)n(-c3ccccc3)c2=O)cc1C(=O)NCc1ccccn1 | 142.9*
O=C(Oc1ccc(/C=N/Nc2nc(N3CCCCC3)nc(N3CCCCC3)n2)cc1)c1ccco1 | -2.4
Cc1ccc(S(=O)(=O)NCC(c2cccnc2)N(C)C)cc1 (configuration not stated) | 8.7
Cc1cccc(-n2ncc3c(N4CCOCC4)ncnc32)c1 | 2.4
Cc1cccc(C(=O)NC2CCN(C(=O)N3CCOCC3)CC2)c1 | -5.6
Cc1nn(-c2ccccc2)c(C)c1NC(=O)COc1ccc(F)cc1Cl | 8.1

High-throughput results: PubChem, Columbia University Molecular Screening Center
